From ChEMBL document CHEMBL3286218, “Structure-activity relationship studies of N-methylated and N-hydroxylated spider polyamine toxins as inhibitors of ionotropic glutamate receptors” (J Med Chem, 2014) come the findings set out here.

Common to all, as to type: cell-based
The target in experiment [1] is Glutamate receptor 1 (Rattus norvegicus) (UniProt P19490). As to the kind of experiment: Inhibition of rat recombinant GluA1 expressed in Xenopus oocytes assessed as inhibition of glutamate-induced channel current at 100 nM at holding potential of -80 mV by two-electrode voltage clamp technique. The procedure, abridged: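 Xenopus oocytes injected with GluA1_i cRNA (25 nL of 1 ng/nL), kept 2–4 days at 17 °C in Barth's medium with gentamicin. Two-electrode voltage clamp at room temperature in superfused frog Ringer's (Ba2+-containing, pH 7.6). Current evoked by 300 μM L-glutamate; test compound at 100 nM added by bath, co-applied with agonist. Percent inhibition of the evoked current recorded.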
(In general: Two-electrode voltage clamp is typically applied to oocytes expressing channels or transporters.)

In experiment [2] the target is Glutamate NMDA receptor; Grin1/Grin2a (Rattus norvegicus) (UniProt P35439+Q00959). As to the kind of experiment: Inhibition of rat recombinant GluN1/2A expressed in Xenopus oocytes assessed as inhibition of glutamate/glycine-evoked channel current at 100 nM at holding potential of -80 mV by two-electrode voltage clamp technique. The procedure, abridged:
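Single-concentration screen at 100 nM on oocytes expressing GluN1/2A (1:10 cRNA ratio), two-electrode clamp at −80 mV, rt, in frog Ringer's. Percent inhibition of current evoked by 100 μM L-glutamate plus 100 μM glycine, with compound bath-applied in Ringer's.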

Experiment [3] has as its target Glutamate NMDA receptor; Grin1/Grin2a (Rattus norvegicus, UniProt P35439+Q00959). As to the kind of experiment: Inhibition of rat recombinant GluN1/2A expressed in Xenopus oocytes assessed as inhibition of glutamate/glycine-evoked channel current at holding potential of -80 mV by two-electrode voltage clamp technique. The procedure, abridged:
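Oocytes were injected with GluN1/N2A cRNA at a 1:10 ratio (25 nL at 0.5 ng/nL), incubated at 17 °C in Barth's medium with gentamicin, and recorded after 2−4 days. Clamp at −80 mV, rt, in frog Ringer's (BaCl₂, pH 7.6). Increasing antagonist was co-applied with 100 μM L-glutamate plus 100 μM glycine. IC50 came from a Hill fit over 3−8 oocytes.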

For another experiment, the target named is Glutamate receptor 1 (Rattus norvegicus, UniProt P19490). Nature of the experiment: Inhibition of rat recombinant GluA1 expressed in Xenopus oocytes assessed as inhibition of glutamate-induced channel current at holding potential of -80 mV by two-electrode voltage clamp technique. The procedure, abridged:
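GluA1_i cRNA (25 nL at 1 ng/nL) injected into collagenase-treated oocytes, kept at 17 °C in Barth's medium (pH 7.4) with gentamicin, recorded 2−4 days later. Held at −80 mV, rt, superfused with frog Ringer's (BaCl₂, pH 7.6). Antagonist co-applied with 300 μM L-glutamate at rising concentrations. Curves from 3−8 oocytes fitted to a Hill equation for IC50.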

The species entered for the next experiment is Rattus norvegicus. As to the kind of experiment: Selectivity ratio of IC50 for rat recombinant GluN1/2A expressed in Xenopus oocytes to IC50 for rat recombinant GluA1 expressed in Xenopus oocytes.

Sequence of Glutamate receptor 1 (Rattus norvegicus) (P19490 whole entry, the tested form may be a part): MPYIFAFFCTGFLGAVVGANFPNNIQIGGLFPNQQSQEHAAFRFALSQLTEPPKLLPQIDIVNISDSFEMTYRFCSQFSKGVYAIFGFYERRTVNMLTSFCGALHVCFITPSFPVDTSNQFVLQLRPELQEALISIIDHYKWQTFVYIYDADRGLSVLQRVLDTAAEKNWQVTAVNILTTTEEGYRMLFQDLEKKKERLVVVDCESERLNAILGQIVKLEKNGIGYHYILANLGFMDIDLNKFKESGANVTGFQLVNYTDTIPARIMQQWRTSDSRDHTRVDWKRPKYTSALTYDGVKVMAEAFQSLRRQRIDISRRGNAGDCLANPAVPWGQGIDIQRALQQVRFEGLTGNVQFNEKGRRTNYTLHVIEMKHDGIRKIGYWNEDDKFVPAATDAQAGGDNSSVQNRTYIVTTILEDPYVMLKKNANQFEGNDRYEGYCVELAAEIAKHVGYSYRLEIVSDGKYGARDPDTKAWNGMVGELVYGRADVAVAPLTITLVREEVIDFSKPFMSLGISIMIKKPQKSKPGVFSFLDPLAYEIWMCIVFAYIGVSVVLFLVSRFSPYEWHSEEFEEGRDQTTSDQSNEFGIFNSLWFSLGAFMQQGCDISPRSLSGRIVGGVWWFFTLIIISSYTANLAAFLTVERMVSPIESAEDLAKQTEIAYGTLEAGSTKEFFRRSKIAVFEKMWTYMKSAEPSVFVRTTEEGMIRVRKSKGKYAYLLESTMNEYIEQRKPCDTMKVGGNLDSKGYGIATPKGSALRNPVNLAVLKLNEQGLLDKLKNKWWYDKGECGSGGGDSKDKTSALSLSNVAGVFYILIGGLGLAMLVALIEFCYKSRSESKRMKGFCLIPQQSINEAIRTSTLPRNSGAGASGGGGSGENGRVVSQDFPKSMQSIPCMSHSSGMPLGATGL
Sequence of Glutamate receptor 1 (P19490 whole entry, the tested form may be a part): as above

In the case of `CN(CCCC[C@H](N)C(=O)NCCCCCNC(=O)[C@H](CC(N)=O)NC(=O)Cc1c[nH]c2ccccc12)CCCNC(=O)[C@@H](N)CCCNC(=N)N`, the inhibition was more than 40% in experiment [1] and less than 20% in experiment [2].

As to `NCCCNCCCCNCCCNCCCNCCCNC(=O)Cc1ccc(O)cc1O`, the inhibition in experiment [2] was more than 90%.

With `NCCCNCCCCNCCCNCCCN(O)CCCNC(=O)Cc1c[nH]c2ccccc12`, the inhibition in experiment [2] was more than 90%. Moreover, the IC50 is 0.012 µM in experiment [3] and 0.011 µM on Glutamate receptor 1.

Consider `NCCCNCCCCNCCCNCCCNCCCNC(=O)Cc1c[nH]c2cccc(O)c12`, for which the inhibition in experiment [2] is more than 90%.

With `N=C(N)NCCC[C@H](N)C(=O)NCCCNCCCC[C@H](N)C(=O)NCCCCCNC(=O)[C@H](CC(N)=O)NC(=O)Cc1c[nH]c2cccc(O)c12`, the values for the inhibition in experiment [1] and in experiment [2] were 84% and less than 20%, respectively. Moreover, the IC50 in experiment [3] is 0.387 µM; at Glutamate receptor 1, 0.015 µM. In addition, the Ratio IC50 in the experiment listed under Rattus norvegicus is 26.

`C[N+](C)(CCCC[C@H](N)C(=O)NCCCCCNC(=O)[C@H](CC(N)=O)NC(=O)Cc1c[nH]c2ccccc12)CCCNC(=O)[C@@H](N)CCCNC(=N)N`: the inhibition in experiment [1] was more than 40%; in experiment [2], less than 20%.

For `NCCCNCCCCNCCCNCCCNCCCNC(=O)Cc1c[nH]c2ccccc12`, the inhibition in experiment [2] is more than 90%.

Take `NCCCNCCCCNCCCNCCCN(O)CCCNC(=O)Cc1c[nH]c2cccc(O)c12`: in experiment [2], the inhibition is more than 90%.

On to `C[N+](C)(CCCC[C@H](N)C(=O)NCCCCCNC(=O)[C@H](CC(N)=O)NC(=O)Cc1c[nH]c2cccc(O)c12)CCCNC(=O)[C@@H](N)CCCNC(=N)N`, for which the inhibition in experiment [1] was more than 40%; in experiment [2] it was less than 20%. The IC50 in experiment [3] turned out to be 3.85 µM; at Glutamate receptor 1 it was 0.123 µM.

In the case of `CN(CCCC[C@H](N)C(=O)NCCCCCNC(=O)[C@H](CC(N)=O)NC(=O)Cc1c[nH]c2cccc(O)c12)CCCNC(=O)[C@@H](N)CCCNC(=N)N`, the inhibition in experiment [1] is more than 40%; in experiment [2], less than 20%. The IC50 is 1.63 µM in experiment [3] and 0.052 µM on Glutamate receptor 1.

As to `N=C(N)NCCC[C@H](N)C(=O)NCCCNCCCC[C@H](N)C(=O)NCCCCCNC(=O)[C@H](CC(N)=O)NC(=O)Cc1c[nH]c2ccccc12`, the inhibition in experiment [1] was 81%; in experiment [2], less than 20%.

One may read the inhibition as the drop in the measured response relative to a control, in per cent. As a reminder, the IC50 is the midpoint of a concentration-inhibition curve.
